Experimental data gathered from unrelated publications.
Sample: plasma

Structure (SMILES)	system	setting	half-life
CO[C@H]1/C=C\C=C(/C)C(=O)NC2=CC(=O)C(NCCN(C)C)=C(C[C@@H](C)C[C@H](OC)[C@H](O)[C@@H](C)/C=C(\C)[C@@H]1OC(N)=O)C2=O	human	intravenous, 27 mg/m², patients, infusion	22.5 h
COc1cc(C(=O)NC2CCN(C)CC2)c(F)cc1Nc1ncc(C(F)(F)F)c(Oc2cccc3c2C(=O)N(C)C3)n1	human	oral, 100 mg, multiple doses, once daily, patients	18.9 h
COCCOc1cnc2ccn([C@H](C)c3nnc4c(F)cc(-c5cnn(C)c5)cn34)c(=O)c2c1	human	oral, 400 mg, multiple doses, once daily, patients	7.7 h
CC(C)(O)c1ccccc1-c1ccc2[nH]c(/C=C/c3ccc(C(F)(F)F)cc3)nc2c1	male human	oral, 50 mg, single dose, fasted, healthy volunteers	68.6 h
CCOc1cc([C@@H](CS(C)(=O)=O)N2C(=O)c3cccc(NC(C)=O)c3C2=O)ccc1OC	male human	oral, 20 mg, single dose, healthy volunteers	7.6 h
COc1ccc([C@@H]2CN(C(=O)[C@@H](O)CO)C[C@@]2(C)[C@@H](C)O)cc1OC1CN(c2ccc(C)cn2)C1	human	oral, 40 mg, single dose, healthy volunteers	12.1 h
CO[C@H]1CC[C@H](N2C(=O)CNc3ncc(-c4ccc(C(C)(C)O)nc4)nc32)CC1	human	oral, 7.5 mg, patients	7.68 h
NS(=O)(=O)NCCNc1nonc1C(=NO)Nc1ccc(F)c(Br)c1	human	oral, 600 mg, multiple doses, twice daily, steady state, patients	3.3 h
C/C(=C\c1csc(C)n1)[C@@H]1C[C@@H]2O[C@]2(C)CCC[C@H](C)[C@H](O)[C@@H](C)C(=O)C(C)(C)[C@@H](O)CC(=O)N1	human	intravenous, 20 mg/m², patients	62.2 h
CS(=O)(=O)CCC#N	human	oral, 300 mg, multiple doses, once daily	21.3 h
CC(C)(Sc1ccncc1-c1ccc(C#N)c2ccccc12)C(=O)O	male human	oral, 40 mg, single dose, fasted, healthy volunteers	9.51 h
O=C(/C=C/c1cccc(S(=O)(=O)Nc2ccccc2)c1)NO	human	intravenous, 2000 mg/m², patients	1.42 h
C[C@@H](c1ccc2nccn2c1)n1nnc2ncc(-c3cnn(C)c3)nc21	human	oral, 600 mg	7.1 h
CC(C)(C)OC[C@@H]1C(=O)NCCN1C(=O)C[C@H](N)Cc1cc(F)c(F)cc1F	male human	oral, 5 mg, multiple doses, steady state, healthy volunteers	24.7 h
CC(C)n1cc(C#N)c2cc(-n3cc(C(=O)O)cn3)ccc21	human	oral, 10 mg, single dose, fasted, healthy volunteers	5.1 h
OC[C@H]1O[C@@H](c2ccc(Cl)c(Cc3ccc(O[C@H]4CCOC4)cc3)c2)[C@H](O)[C@@H](O)[C@@H]1O	male human	oral, 25 mg, multiple doses, once daily, steady state	8.44 h
Cn1cc(-c2ccc(S(=O)(=O)[C@@H]3C[C@@H](C(=O)NC4(C#N)CC4)N(C(=O)C4(C(F)(F)F)CC4)C3)c(C(F)(F)F)c2)cn1	human	oral, 100 mg, single dose, fasted, healthy volunteers	13.1 h
CO[C@@H]1[C@H](OC(=O)N2CC(CCN3CCOCC3)C2)CC[C@]2(CO2)[C@H]1[C@@]1(C)O[C@@H]1CC=C(C)C	human	subcutaneous, 1.2 mg, single dose, healthy volunteers	0.72 h
c1cnc2ccc(Nc3nc(NC4CC4)c4nc[nH]c4n3)cc2c1	human	oral, 400 mg/m², patients	3.6 h
